Drawing on ChEMBL document CHEMBL4680199, “Synthesis and in vitro evaluation of new 5-substituted 6-nitroimidazooxazoles as antikinetoplastid agents” (Eur J Med Chem, 2020), this text covers selectivity ratio, IC50 and CC50 for 23 compounds.

A short description of data set [1]: Selectivity index, ratio of CC50 for CHO cells to IC50 for antileishmanial activity against Leishmania donovani MHOM/IN/00/DEVI promastigotes. The format is toxicity. The conditions noted are these: hamster, read-out: Ratio CC50/IC50. Summed up:
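SI = CHO CC50 / promastigote IC50. Promastigotes: log-phase, Schneider's + 20% FCS, 10⁶/mL, DMSO <0.5% final, 72 h at 27 °C, MTT 4 h, A570, ≥3 experiments. CHO: complete RPMI + 10% FCS, 24 h attachment, 24 h exposure at 37 °C, MTT 0.5 mg/mL 2 h, A570/630, three experiments. Both values from non-linear regression of dose-response curves.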

The subject of the next data set is Leishmania donovani. The experiment in a line: Antileishmanial activity against Leishmania donovani MHOM/IN/00/DEVI promastigotes measured after 72 hrs by MTT assay. The format is functional, organism-based. In a few lines: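 Log-phase promastigotes were grown in Schneider's medium with 20% FCS, 2 mM L-glutamine and penicillin/streptomycin, and seeded at 10⁶ parasites/mL. Compounds in DMSO (final <0.5% v/v) were tested in duplicate for 72 h at 27 °C. MTT was added for 4 h, the reaction was stopped with 50% isopropanol/10% SDS, and A570 was read. IC50 relative to control was fitted by non-linear regression; mean of ≥3 independent experiments.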

The nature of data set [2]: Cytotoxicity against CHO cells assessed as reduction in cell viability after 24 hrs by MTT assay. In kind it is cell-based, Cricetulus griseus. The conditions noted are these: chinese hamster. Summed up: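 Cells in complete RPMI (10% FCS, L-glutamine, penicillin/streptomycin) were allowed to adhere for 24 h at 37 °C in 5% CO₂. Compounds in DMSO (final <0.5% v/v) were then added in duplicate for 24 h. MTT (0.5 mg/mL in FCS-free medium) was applied for 2 h, formazan was dissolved in DMSO, and A570 was read with 630 nm reference. Viability is % of untreated cells; CC50 by non-linear regression; mean of three experiments.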

The test system of the next data set is Trypanosoma cruzi. The experiment in a line: Antitrypanosomal activity against Trypanosoma cruzi CL amastigotes overexpressing tdTomato red fluorescent protein infected in gamma-irradiated African green monkey Vero cells assessed as reduction in parasite growth measured 3 days post-infection by fluorescence assay. In kind it is functional, organism-based. The conditions noted are these: light or radiation study, 72 h.

A short description of data set [3]: Selectivity index, ratio of CC50 for CHO cells to IC50 for antitrypanosomal activity against Trypanosoma cruzi CL amastigotes overexpressing tdTomato red fluorescent protein infected in gamma-irradiated African green monkey Vero cells. Conditions: Chinese hamster, read-out: Ratio CC50/IC50. In kind it is toxicity. In a few lines: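 SI = CHO CC50 / T. cruzi IC50. CHO cells: complete RPMI + 10% FCS, 24 h attachment, then 24 h compound exposure at 37 °C, 5% CO₂, DMSO <0.5% final, in duplicate. MTT 0.5 mg/mL for 2 h, read at A570/630, three experiments. Parasites were tdTomato-labelled trypomastigotes. Both values from non-linear regression of dose-response curves.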

Turning to `CC1Cn2cc([N+](=O)[O-])nc2O1` (centres undefined), the selectivity ratio in data set [1] is greater than 5000. The IC50 in the data set with Leishmania donovani is 0.1 µM; in the data set on Trypanosoma cruzi, greater than 10 µM. For the same compound, in data set [2], the CC50 at 24 h is greater than 500 µM.
On to `CC1Cn2c(nc([N+](=O)[O-])c2C#Cc2ccc(CO)cc2)O1` (centres undefined), for which the results for the selectivity ratio in data set [1] and in data set [3] were 2.1 and 5.4, respectively. The values for the IC50 in the data set with Leishmania donovani and in the data set with Trypanosoma cruzi were 4.11 µM and 1.61 µM, respectively. The CC50 at 24 h in data set [2] was found to be 8.77 µM.
For `Cc1ccc(-c2c([N+](=O)[O-])nc3n2CC(C)O3)s1` (centres undefined), the IC50 in the data set on Leishmania donovani and with Trypanosoma cruzi was greater than 10 µM each time. For the same compound, the 50% cytotoxic concentration (CC50) at 24 h in data set [2] is greater than 125 µM.
Take `CC1Cn2c(nc([N+](=O)[O-])c2-c2ccc(C=O)cc2)O1` (centres undefined): the half-maximal inhibitory concentration (IC50) with Leishmania donovani and in the data set with Trypanosoma cruzi was greater than 10 µM each time. Also, the 50% cytotoxic concentration (CC50) at 24 h in data set [2] came out at 255 µM.
On to `CC1Cn2c(nc([N+](=O)[O-])c2Br)O1` (centres undefined), for which the selectivity ratio in data set [1] came out at 1.4. For the same compound, the IC50 was 6.71 µM in the data set on Leishmania donovani and greater than 10 µM in the data set with Trypanosoma cruzi. Also, the CC50 at 24 h in data set [2] was 9.19 µM.
On to `CC1Cn2c(nc([N+](=O)[O-])c2-c2ccc(Cl)cc2)O1` (centres undefined), for which the IC50 in the data set on Leishmania donovani and with Trypanosoma cruzi was greater than 10 µM each time. The CC50 at 24 h in data set [2] was greater than 250 µM.
Consider `COc1cc(-c2c([N+](=O)[O-])nc3n2CC(C)O3)cc(OC)c1OC` (centres undefined), for which the IC50 in the data set on Leishmania donovani and with Trypanosoma cruzi was greater than 10 µM in each case. Further, the CC50 at 24 h in data set [2] is greater than 125 µM.
In the case of `CC1Cn2c(nc([N+](=O)[O-])c2C#Cc2cccc(N)c2)O1` (centres undefined), the selectivity ratio in data set [1] was found to be 5.2; in data set [3] it was 5. In addition, the figures for the IC50 in the data set with Leishmania donovani and with Trypanosoma cruzi were 3.49 µM and 3.63 µM, respectively. Further, the CC50 at 24 h in data set [2] turned out to be 18.1 µM.
`CC1Cn2c(nc([N+](=O)[O-])c2C#Cc2ccccc2)O1` (centres undefined): the selectivity ratio is 1.7 in data set [1] and 2.4 in data set [3]. The IC50 in the data set with Leishmania donovani stood at 2.08 µM; in the data set on Trypanosoma cruzi, 1.46 µM. Also, the CC50 at 24 h in data set [2] was 3.54 µM.
For `COc1cccc(C#Cc2c([N+](=O)[O-])nc3n2CC(C)O3)c1` (centres undefined) the same measures were 8.1, 14, 1.58 µM, 0.92 µM and 12.9 µM.
Take `CC1Cn2c(nc([N+](=O)[O-])c2C#Cc2ccc(C(C)(C)C)cc2)O1` (centres undefined): the selectivity ratio came to 10.8 in data set [1] and 2.3 in data set [3]. The IC50 with Leishmania donovani is 0.61 µM; in the data set on Trypanosoma cruzi, 2.86 µM. Moreover, the cytotoxic concentration (CC50) at 24 h in data set [2] amounted to 6.62 µM.
The matching figures for `Cc1ccc(C#Cc2c([N+](=O)[O-])nc3n2CC(C)O3)cc1` (centres undefined): 3.3, 2.5, 1.66 µM, 2.18 µM and 5.47 µM.
Take `CC1Cn2c(nc([N+](=O)[O-])c2-c2ccc(OC(F)(F)F)cc2)O1` (centres undefined): the half-maximal inhibitory concentration (IC50) in the data set with Leishmania donovani and in the data set with Trypanosoma cruzi was greater than 10 µM throughout. The CC50 at 24 h in data set [2] was greater than 125 µM.
As to `CC1Cn2c(nc([N+](=O)[O-])c2-c2cccc(C(F)(F)F)c2)O1` (centres undefined), the IC50 in the data set on Leishmania donovani and in the data set with Trypanosoma cruzi was greater than 10 µM each time. Further, the CC50 at 24 h in data set [2] was greater than 250 µM.
As to `CC1Cn2c(nc([N+](=O)[O-])c2C#CC2CC2)O1` (centres undefined), the selectivity ratio in data set [1] amounted to 1.4; in data set [3], 1.6. For the same compound, the IC50 was found to be 4.59 µM in the data set with Leishmania donovani and 4.1 µM in the data set on Trypanosoma cruzi. Moreover, in data set [2], the CC50 at 24 h was 6.45 µM.
As to `Cc1ccc(-c2c([N+](=O)[O-])nc3n2CC(C)O3)cc1` (centres undefined), the IC50 with Leishmania donovani and in the data set on Trypanosoma cruzi was greater than 10 µM each time. In data set [2], the CC50 at 24 h is greater than 250 µM.
Take `CC1Cn2c(nc([N+](=O)[O-])c2-c2cccc(C#N)c2)O1` (centres undefined): the IC50 with Leishmania donovani and in the data set with Trypanosoma cruzi was greater than 10 µM in each case. Besides, the CC50 at 24 h in data set [2] is greater than 500 µM.
Turning to `CC1Cn2c(nc([N+](=O)[O-])c2-c2ccc(CO)cc2)O1` (centres undefined), the IC50 in the data set with Leishmania donovani and with Trypanosoma cruzi was greater than 10 µM each time. Also, in data set [2], the CC50 at 24 h is greater than 500 µM.
For `CC1Cn2c(nc([N+](=O)[O-])c2-c2ccccc2)O1` (centres undefined), the IC50 in the data set on Leishmania donovani and in the data set on Trypanosoma cruzi was greater than 10 µM in each case. Also, the cytotoxic concentration (CC50) at 24 h in data set [2] was greater than 500 µM.
With `CCCOc1ccc(-c2c([N+](=O)[O-])nc3n2CC(C)O3)cc1` (centres undefined), the IC50 with Leishmania donovani and with Trypanosoma cruzi was greater than 10 µM each time. For the same compound, the CC50 at 24 h in data set [2] was greater than 125 µM.
For `C[C@@H]1[C@H](O)[C@@H](C)/C=C/C=C/C=C/C=C/C=C/C=C/C=C/[C@H](O[C@@H]2O[C@H](C)[C@@H](O)[C@H](N)[C@@H]2O)C[C@@H]2O[C@](O)(C[C@@H](O)C[C@@H](O)[C@H](O)CC[C@@H](O)C[C@@H](O)CC(=O)O[C@H]1C)C[C@H](O)[C@H]2C(=O)O` [AMPHOTERICIN B], in the data set on Leishmania donovani, the IC50 was 0.18 µM.
Turning to `O=C(Cn1ccnc1[N+](=O)[O-])NCc1ccccc1` [BENZNIDAZOLE], in the data set on Trypanosoma cruzi, the IC50 is 2.31 µM.
As for `COc1cccc2c1C(=O)c1c(O)c3c(c(O)c1C2=O)C[C@@](O)(C(=O)CO)C[C@@H]3O[C@H]1C[C@H](N)[C@H](O)[C@H](C)O1` [DOXORUBICIN], the CC50 at 24 h in data set [2] came to 4.65 µM.
